ChEMBL document CHEMBL2069203, “Cytotoxic and antibacterial beilschmiedic acids from a Gabonese species of Beilschmiedia” (J Nat Prod, 2012)
Values after ≈ are worked out from the molar mass of the structure shown. Active and inactive are the calls of the source.

How the values were obtained:
[1] = test system: NCI-H460; assay: Cytotoxicity against human NCI-H460 cells incubated for 72 hrs by MTT assay; type: functional, cell-based
Summary of the method: (§1)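 Cells kept in RPMI-1640 with 10% FBS plus L-glutamine and HEPES, seeded at 5 × 10^2 to 5 × 10^4 cells/well and left to adhere overnight. Medium was replaced with DMSO stock diluted in medium at eight concentrations, 2−5 wells each. Camptothecin and vehicle served as controls. After 72 h at 37 °C, 5% CO2, viable cells were read by CellTiter 96 AQueous. IC50 came from dose−response curves.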

[2] = test system: Staphylococcus aureus; assay: Antimicrobial activity against methicillin-resistant Staphylococcus aureus isolate 108 incubated for 24 hrs by broth microdilution method; type: functional
Summary of the method: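 CLSI broth microdilution on clinical MRSA isolate 108. Overnight trypticase soy broth culture diluted 1:100 in cation-adjusted Mueller-Hinton broth, grown at 37 °C to OD600 0.2, diluted 1:100 again to give 10^6 cfu/mL. Compound in DMSO diluted in medium, tested across a concentration series, 3-6 wells each. Vancomycin positive control. Incubated 24 h at 37 °C. MIC = lowest concentration preventing visible growth.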

[3] = test system: PC-3; assay: Cytotoxicity against human PC3 cells incubated for 72 hrs by MTT assay; type: functional, cell-based; summary of the method: as §1
[4] = test system: M14; assay: Cytotoxicity against human M14 cells incubated for 72 hrs by MTT assay; type: functional, cell-based; summary of the method: as §1
[5] = test system: NCI-H460; assay: Induction of membrane disruption in human NCI-H460 cells at 3 yo 5 fold cytotoxic IC50 level by LDH release assay; type: functional, cell-based
Summary of the method: (§2)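 NCI-H460 cells were plated at 1 × 10^4 cells/well in RPMI-1640 with 10% fetal calf serum and attached overnight. Compound or DMSO vehicle was added and incubated 24 or 72 h. Supernatant LDH was measured with the CytoTox 96 kit, absorbance at 490 nm, with kit lysis solution as positive control.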

[6] = test system: NCI-H460; assay: Induction of membrane disruption in human NCI-H460 cells at 20 uM by LDH release assay; type: functional, cell-based; summary of the method: as §2
[7] = test system: NCI-H460; assay: Induction of apoptosis in human NCI-H460 cells assessed as caspase 3/7 activation at 26.1uM; type: functional, cell-based
Summary of the method: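 NCI-H460 cells were plated at 1 × 10^4 cells/well in RPMI-1640 with 10% fetal calf serum and attached overnight. Compound or DMSO vehicle was added and incubated 24 or 72 h. Caspase 3/7 activity was read by Caspase-Glo 3/7 luminescence, with camptothecin 10 μg/mL as positive control. A result counted as active when caspase exceeded background plus two SD of the negative control without LDH release.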

[8] = Homo sapiens, NCI-H460, 72 h, read-out: IC50

For `O=C(O)C1=C[C@@H](O)[C@@H]2C[C@H]3[C@H](C/C=C/C=C/c4ccccc4)[C@H]4C=C[C@@H]1[C@@H]2[C@H]43` [BEILSCHMIEDIC ACID L], the IC50 [1, 8] was 4.4 µM, the MIC ([2]; isolate 108, 24 h) was 11 mg/L (≈ 29.4 µM) and the Activity [3] was “inactive”. For the same compound, the Activity [4] was “inactive” and the Activity [5] was “inactive”.
For `O=C(O)C1=C[C@@H](O)[C@@H]2C[C@H]3[C@H](CCC/C=C/C=C/c4ccccc4)[C@H]4C=C[C@@H]1[C@@H]2[C@H]43`, the IC50 ([1]; nci-h460) was “Not Active”, the MIC [2] was “inactive” and the Activity [3] was “inactive”. The Activity [4] was “inactive” and the Activity [6] was “inactive”.
For `O=C(O)C1=C[C@@H](O)[C@@H]2C[C@H]3[C@H](CCC/C=C\C=C\c4ccccc4)[C@H]4C=C[C@@H]1[C@@H]2[C@H]43` [BEILSCHMIEDIC ACID M], the IC50 [1, 8] was 8.7 µM, the MIC ([2]; isolate 108, 24 h) was 12 mg/L (≈ 29.8 µM) and the Activity [3] was “inactive”. For the same compound, the Activity [4] was “inactive”, the Activity [5] was “inactive” and the Activity [7] was “Active”.
In the case of `CCCCCCCC[C@@H]1[C@H]2C=C[C@H]3C(C(=O)O)=C[C@@H](O)[C@@H]4C[C@@H]1[C@@H]2[C@H]43` [BEILSCHMIEDIC ACID C], the IC50 ([1]; nci-h460) is reported as “Not Active”, the MIC [2] is reported as “inactive” and the Activity [3] is reported as “inactive”. For the same compound, the Activity [4] was “inactive” and the Activity [6] was “inactive”.
In the case of `CC[C@@]1(O)C(=O)OCc2c1cc1n(c2=O)Cc2cc3ccccc3nc2-1` [CAMPTOTHECIN], the IC50 [1, 8] is reported as 0.003 µM.
For `O=C(O)C1=C[C@H](O)[C@@H]2C[C@H]3[C@H](CCC/C=C/C=C/c4ccccc4)[C@H]4C=C[C@@H]1[C@@H]2[C@H]43` [BEILSCHMIEDIC ACID I], the IC50 [1, 8] was 5.5 µM, the MIC ([2]; isolate 108, 24 h) was 12 mg/L (≈ 29.8 µM) and the Activity [3] was “inactive”. The Activity [4] was “inactive” and the Activity [5] was “inactive”.
For `O=C(O)C1=C[C@@H](O)[C@@H]2C[C@H]3[C@H](CCCc4ccc(-c5ccccc5)o4)[C@H]4C=C[C@@H]1[C@@H]2[C@H]43` [BEILSCHMIEDIC ACID O], the IC50 ([1]; nci-h460) was “Not Active”, the MIC ([2]; isolate 108, 24 h) was 13 mg/L (≈ 31.2 µM) and the Activity [3] was “inactive”. The Activity [4] was “inactive” and the Activity [6] was “inactive”.
In the case of `O=C(O)C1=C[C@@H](O)[C@@H]2C[C@H]3[C@H](CCCC4C=CC(c5ccccc5)OO4)[C@H]4C=C[C@@H]1[C@@H]2[C@H]43` (stereo not given in full) [BEILSCHMIEDIC ACID N], the IC50 [1, 8] is reported as 19 µM, the MIC ([2]; isolate 108, 24 h) is reported as 13 mg/L (≈ 29.9 µM) and the Activity [3] is reported as “inactive”. For the same compound, the Activity [4] was “inactive”.
With `O=C(O)C1=C[C@@H](O)[C@@H]2C[C@H]3[C@H](CCCCCc4ccccc4)[C@H]4C=C[C@@H]1[C@@H]2[C@H]43` [BEILSCHMIEDIC ACID K] the IC50 [1, 8] was 5.9 µM, the MIC ([2]; isolate 108, 24 h) was 11 mg/L (≈ 29.1 µM) and the Activity [3] was “inactive”. For the same compound, the Activity [4] was “inactive” and the Activity [5] was “inactive”.
With `CCCCCCCC[C@@H]1[C@H]2C=C[C@H]3C(C(=O)O)=C[C@H](O)[C@@H]4C[C@@H]1[C@@H]2[C@H]43` [BEILSCHMIEDIC ACID A] the IC50 [1, 8] was 6.1 µM, the MIC ([2]; isolate 108, 24 h) was 10 mg/L (≈ 29 µM) and the Activity [3] was “inactive”. For the same compound, the Activity [4] was “inactive”.
